Only some compounds are listed: those with a hit (about 1.9% of all), similar ones and a draw of the others.
NPY Y2 blocker: NPY-Y2 receptor antagonists, primary screen, cell-based; Neuropeptide Y receptor type 2 (Homo sapiens), P49146; NPY-Y2 expressing cells, antagonist mode; inhibition, % at 2.7 µM; 140,000 tested, 0.99% active; AID 793, 2007;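 note: 0% = vehicle with agonist challenge and 100% = reference antagonist with challenge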
NPY2 pot ag: NPY-Y2 potentiators or agonists, primary screen, cell-based. cells expressing NPY-Y2, potentiator/agonist read-out. activation, % at 3.6 µM. 220,000 tested, 0.45% active. Neuropeptide Y receptor type 2 (Homo sapiens), P49146. AID 1359, 2008; in the data active = activation above about 27%;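 note: cells stimulated with NPY near EC25 plus isoproterenol at EC100; 0% = vehicle plus submaximal agonist and 100% = vehicle plus saturating agonist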
NPY1 pot ag: NPY-Y1 receptor potentiators or agonists, primary screen, cell-based; AID 1304, 2008; 220,000 tested, 0.37% active; NPY-Y1 expressing cells, potentiator/agonist activation; activation, % at 3.6 µM; in the data active = activation above about 33%, passing the limit was not always enough;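 note: cells stimulated with NPY at EC10 then isoproterenol at EC100; 0% = low agonist plus stimulus and 100% = saturating agonist plus stimulus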
Target sequence (P25929 whole entry, looked up): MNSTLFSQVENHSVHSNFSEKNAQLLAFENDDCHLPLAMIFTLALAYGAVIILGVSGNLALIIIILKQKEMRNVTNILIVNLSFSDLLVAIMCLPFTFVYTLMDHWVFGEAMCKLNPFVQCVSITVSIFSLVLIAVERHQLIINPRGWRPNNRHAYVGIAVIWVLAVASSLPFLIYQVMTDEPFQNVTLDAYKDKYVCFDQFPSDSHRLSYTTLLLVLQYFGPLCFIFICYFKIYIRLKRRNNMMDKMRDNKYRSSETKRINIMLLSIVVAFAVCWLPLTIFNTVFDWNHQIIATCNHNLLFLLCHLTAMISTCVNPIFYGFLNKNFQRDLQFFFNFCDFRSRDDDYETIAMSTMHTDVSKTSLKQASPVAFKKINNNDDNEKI
NPY Y1 blocker: NPY-Y1 receptor antagonists, primary screen, cell-based. Neuropeptide Y receptor type 1 (Homo sapiens), P25929. AID 1040, 2008. inhibition, % at 3.6 µM. 200,000 tested, 1% active. HEK293-CNG Y1 cells, membrane potential fluorescence; NPY at EC95, then isoproterenol;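 active = inhibition above the campaign mean inhibition of all tested compounds plus 3 SD, cut at about 20% in these data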;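 note: 0% = DMSO wells given NPY plus isoproterenol and 100% = isoproterenol alone without NPY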
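Test system – HEK293 Y1/CNG channel cell line · Also added – NPY agonist 25 nM, then isoproterenol 1 µM plus Ro 20-1724 25 µM · Compound dosing – one concentration, 3.6 µM, in 0.4% DMSO · Schedule – compound incubation 1 h at room temperature, readout 45 min post-stimulation · Technique – fluorescence, membrane potential probe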
NPY1 antag conf: NPY-Y1 receptor antagonists, retest of hits, confirmation, HEK293-CNG cells, membrane potential fluorescence, triplicate; inhibition, % at 3.6 µM; 1,200 tested, 21% active; shares compounds with NPY Y1 blocker; cAMP; NPY challenge against isoproterenol-raised cAMP; in the data active = inhibition above about 20%;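 note: 0% = vehicle with agonist plus stimulus and 100% = stimulus alone without agonist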
NPY2 antag ctr: NPY-Y2 receptor antagonists, selectivity check, confirmation, counter-screen for NPY-Y1 antagonist project, HEK293-CNG cells, membrane potential fluorescence, triplicate. AID 1255, 2008. 1,200 tested, 28% active. antagonism; cells given NPY, then isoproterenol. inhibition, % at 3.6 µM. shares compounds with NPY Y1 blocker;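 note: 0% = DMSO with agonist challenge and 100% = reference antagonist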
The depositor's hits bear a star. Cut-off read from the data, not from the text of the source, unless noted: active = inhibition above about 17%; inactive = the rest.

For CCOC(=O)C1CCCN(C(=O)CN2C(=O)/C(=C/c3ccc(OC)cc3)Oc3ccccc32)C1 (stereo not given) the results were NPY Y2 blocker 15, NPY2 pot ag 10, NPY1 pot ag 2 and NPY Y1 blocker 10.
`O=C(NC1CCCCCC1)c1cc(-c2ccccn2)nc2ccccc12` gave NPY2 pot ag -72, NPY1 pot ag -119, NPY Y1 blocker 24*, NPY1 antag conf 25* and NPY2 antag ctr 18*.
`CN1CCN(c2ccccc2NC(=O)COc2ccccc2)CC1` gave NPY Y2 blocker 12, NPY2 pot ag 2, NPY1 pot ag -26, NPY Y1 blocker 21*, NPY1 antag conf 6 and NPY2 antag ctr 7.
COc1ccc(CC2(CO)CCN(CC3=CC[C@H]4C[C@@H]3C4(C)C)CC2)cc1 was read as NPY2 pot ag -7, NPY1 pot ag -1, NPY Y1 blocker 22*, NPY1 antag conf 11 and NPY2 antag ctr 12.
O=C(Nc1ccccc1N1CCN(c2ccccc2)CC1)c1ccccc1F was read as NPY2 pot ag -18, NPY1 pot ag -7, NPY Y1 blocker 36*, NPY1 antag conf 18 and NPY2 antag ctr 16.
`O=C(CN1C(=O)C2CC=CCC2C1=O)Nc1nnc(SCc2ccc(Cl)cc2)s1` (stereo not given) gave NPY Y2 blocker 15, NPY2 pot ag -14, NPY1 pot ag -25, NPY Y1 blocker 24*, NPY1 antag conf 9 and NPY2 antag ctr 10.
For Oc1ccccc1OCc1nc2ccccc2s1 the results were NPY Y2 blocker 2, NPY2 pot ag -3, NPY1 pot ag -20 and NPY Y1 blocker 1.
For CCOC(=O)C1CCCN(C(=O)c2cnn3c(C(F)(F)F)cc(-c4ccccc4)nc23)C1 (stereo not given) the results were NPY Y2 blocker 19*, NPY2 pot ag -24, NPY1 pot ag -53 and NPY Y1 blocker 22*.
For O=c1c2c(-c3ccccc3)csc2nc2c3ccccc3c(NCCN3CCOCC3)nn12 the results were NPY2 pot ag -36, NPY1 pot ag -63, NPY Y1 blocker 32*, NPY1 antag conf 27* and NPY2 antag ctr 40*.
`CN(C)CC(=O)Nc1nc(-c2ccccc2)cs1` gave NPY Y2 blocker 1, NPY2 pot ag -19, NPY1 pot ag -15 and NPY Y1 blocker 5.
Screening Cc1cccc(C)c1OCC(O)CN (stereo not given) returned NPY Y2 blocker 3, NPY2 pot ag -4, NPY1 pot ag -2 and NPY Y1 blocker -3.
COc1ccc(CN2CCC(CO)(CCOc3ccccc3)CC2)c(OC)c1C was read as NPY2 pot ag -22, NPY1 pot ag -15, NPY Y1 blocker 24*, NPY1 antag conf 11 and NPY2 antag ctr 17.
COC(=O)c1ccc(=O)c2nc3/c(=C/O)c(O)cc(=O)c3[nH]c12 was read as NPY2 pot ag -3 and NPY1 pot ag 14.
Screening CCN(C(=O)COC(=O)c1cncc(Br)c1)C1CCS(=O)(=O)C1 (stereo not given) returned NPY2 pot ag 9, NPY1 pot ag 14 and NPY Y1 blocker 4.
For CC(/C=C/c1ccc2c(c1)OCO2)=N\NC(=O)c1ccccc1 the results were NPY2 pot ag 4, NPY1 pot ag -15, NPY Y1 blocker 24*, NPY1 antag conf 1 and NPY2 antag ctr 5.
Screening CN(C)/C=C/C(=O)c1nnn(C2CCCCC2)c1NC1CCCCC1 returned NPY Y2 blocker 14, NPY2 pot ag 8, NPY1 pot ag -32, NPY Y1 blocker 22*, NPY1 antag conf -3 and NPY2 antag ctr 9.
`CCC(C)(C(=O)NC1CCCCC1)N(Cc1ccco1)C(=O)c1cnccn1` (stereo not given) gave NPY Y2 blocker 8, NPY2 pot ag -17, NPY1 pot ag -15 and NPY Y1 blocker 11.
For COc1ccc2c(c1)cc(C(=O)O)n2C the results were NPY Y2 blocker 4, NPY2 pot ag -1, NPY1 pot ag -8 and NPY Y1 blocker 3.
For Cc1ccc(S(=O)(=O)CCN2CCC(n3cccc3)CC2)cc1 the results were NPY2 pot ag 13 and NPY1 pot ag 1.
`O=C(O)CCCCCCC1C(=O)NC(=O)N1CCC(O)C1CCCCC1` (stereo not given) gave NPY Y2 blocker 5, NPY2 pot ag -2, NPY1 pot ag -50, NPY Y1 blocker 24*, NPY1 antag conf 28* and NPY2 antag ctr 21*.
For Cc1ccc(C(C)C)c(OCC(=O)Nc2ccccc2N2CCN(C)CC2)c1 the results were NPY Y2 blocker 8, NPY2 pot ag -8, NPY1 pot ag -35 and NPY Y1 blocker 7.
Screening O=C(c1cnc2c(c1)COc1ccc(Cl)cc1-2)c1ccccc1O returned NPY Y2 blocker 4, NPY2 pot ag -16, NPY1 pot ag -48, NPY Y1 blocker 22*, NPY1 antag conf 10 and NPY2 antag ctr 13.
Screening Cc1ccc(CSCCNC(=O)CSCc2ccc([N+](=O)[O-])cc2)cc1 returned NPY Y2 blocker 5, NPY2 pot ag -10, NPY1 pot ag -21 and NPY Y1 blocker 9.
`Cc1nc(NCCCn2ccnc2)c2ccccc2n1` gave NPY Y2 blocker 2, NPY2 pot ag 1, NPY1 pot ag 13 and NPY Y1 blocker 0.
For COc1ccc(OC)c(Nc2cc(-c3ccccc3)nc(N)n2)c1 the results were NPY Y2 blocker 7, NPY2 pot ag -7, NPY1 pot ag -33, NPY Y1 blocker 42*, NPY1 antag conf 2 and NPY2 antag ctr 13.
Screening O=C(NCc1ccccc1)C(c1ccccc1)N(Cc1ccc2c(c1)OCO2)C(=O)Cc1cccs1 (stereo not given) returned NPY Y2 blocker 6, NPY2 pot ag 3, NPY1 pot ag 6 and NPY Y1 blocker 6.
For Cc1cc(OCc2nc(-c3ccncc3)no2)cc(C)c1Cl the results were NPY2 pot ag -9, NPY1 pot ag -18 and NPY Y1 blocker 6.
Cc1c(C(=O)N2CCOCC2)[nH]c2c1C(=O)CC(c1ccccc1Cl)C2 (stereo not given) was read as NPY Y2 blocker 5, NPY2 pot ag -12, NPY1 pot ag -13, NPY Y1 blocker 24*, NPY1 antag conf 3 and NPY2 antag ctr 18*.
`CCCCN(CCCC)c1cc(C)nc(-c2ccccc2O)n1` gave NPY Y2 blocker 10, NPY2 pot ag -11, NPY1 pot ag -6, NPY Y1 blocker 22*, NPY1 antag conf 16 and NPY2 antag ctr 17.
